Assay results published in ChEMBL document CHEMBL4043302, “Lead Diversification at the Nanomole Scale Using Liver Microsomes and Quantitative Nuclear Magnetic Resonance Spectroscopy: Application to Phosphodiesterase 2 Inhibitors” (J Med Chem, 2018).

tested on: not listed separately; assay: Drug level in cynomolgus monkey liver microsomes treated with 5-(Difluoromethyl)-7-(1,3-dimethyl-5-(4-(trifluoromethyl)phenyl)-1H-pyrazol-4-yl)-2-methylimidazo[5,1-f ][1,2,4]triazin-4(3H)-one at 20 uM after 1.5 hrs by UHPLC-UV-HRMS method; assay type: ADME, Macaca fascicularis, microsome; details: not given
Summary of the method: (§1)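 Preparative incubation: substrate 20 µM with liver microsomes (2 mg/mL) of the listed species in 0.1 M potassium phosphate, pH 7.5, with MgCl2 3.3 mM and NADPH 1.3 mM. Run at 37°C in a shaking water bath and stopped with an equal volume of CH3CN. Products were fractionated by HPLC and quantified by qNMR in d6-DMSO.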

Structure (SMILES) | Drug metabolism
Cc1nn2c(-c3c(CO)nn(C)c3-c3ccc(C(F)(F)F)cc3)nc(C(F)F)c2c(=O)[nH]1 | Metabolite_Detected
Cc1nn2c(-c3c(C)n[nH]c3-c3ccc(C(F)(F)F)cc3)nc(C(F)F)c2c(=O)[nH]1 | Metabolite_Detected

tested on: MDCKII-LE; assay: (§2) Apparent permeability across RRCK cells after 1.5 hrs; assay type: ADME, cell-based, Canis lupus familiaris; details: dog, mdckii-le, 1.5 h

Structure (SMILES) | Papp [×10⁻⁶ cm/s]
COc1ccc(Cc2nn3c([C@@H](CCC(O)c4ccccc4)[C@@H](C)O)nc(C)c3c(=O)[nH]2)cc1OC (stereo in doubt) | 2.2
COc1ccc(Cc2nn3c([C@@H](CCC(O)c4ccccc4)[C@H](C)O)nc(C)c3c(=O)[nH]2)cc1OC (single isomer, unassigned; diastereomer 2) | 2.2

tested on: not listed separately; assay: as §2; assay type: ADME, cell-based, Canis lupus familiaris, MDCKII-LE; details: dog, MDCK

Structure (SMILES) | Papp at 1.5 h [×10⁻⁶ cm/s]
Cc1nn2c(-c3c(CO)nn(C)c3-c3ccc(C(F)(F)F)cc3)nc(CO)c2c(=O)[nH]1 | 1
Cc1nn2c(-c3c(C)nn(C)c3-c3ccc(C(F)(F)F)c(CO)c3)nc(CO)c2c(=O)[nH]1 | < 0.5
COCc1nc(-c2c(C)nn(C)c2-c2ccc(C(F)(F)F)cc2)n2c1c(=O)[nH]c(C)[n+]2[O-] | 7.9
COc1ccc(-c2[nH]nc(C)c2-c2nc(C)c3c(=O)[nH]c(C)nn23)cn1 | 1.1
Cc1nn2c(-c3c(C)nn(C)c3-c3ccc(C(F)(F)F)cn3)nc(CO)c2c(=O)[nH]1 | 1.7
COc1ccc(-c2[nH]nc(C)c2-c2nc(CO)c3c(=O)[nH]c(C)nn23)cn1 | < 0.5
Cc1nn2c(-c3c(C=O)nn(C)c3-c3ccc(C(F)(F)F)cn3)nc(C)c2c(=O)[nH]1 | 1.2
Cc1nn2c(-c3c(CO)nn(C)c3-c3ccc(C(F)(F)F)cn3)nc(C)c2c(=O)[nH]1 | < 0.5
Cc1nn2c(-c3c(C)nn(C)c3-c3ccc(Cl)cc3)nc(CO)c2c(=O)[nH]1 | 4.9
Cc1nn2c(-c3c(CO)nn(C)c3-c3ccc(C(F)(F)F)cn3)nc(CO)c2c(=O)[nH]1 | 0.54
Cc1nn2c(-c3c(CO)nn(C)c3-c3ccc(C(F)(F)F)c(C)c3)nc(CO)c2c(=O)[nH]1 | 1.7
Cc1nn2c(-c3c(CO)nn(C)c3-c3ccc(C(F)(F)F)cc3)nc(C(F)F)c2c(=O)[nH]1 | 6.3
Cc1nn2c(-c3c(C)nn(C)c3-c3ccc(C(F)(F)F)c(C)c3)nc(CO)c2c(=O)[nH]1 | 13
Cc1nn2c(-c3c(C)n[nH]c3-c3ccc(O)nc3)nc(C)c2c(=O)[nH]1 | < 0.5
Cc1nn2c(-c3c(C)n[nH]c3-c3ccc(C(F)(F)F)cc3)nc(C(F)F)c2c(=O)[nH]1 | 10

tested on: not listed separately; assay: Drug level in rabbit liver microsomes treated with 7-(1,3-Dimethyl-5-(3-methyl-4-(trifluoromethyl)phenyl)-1H-pyrazol-4-yl)-2,5-dimethylimidazo[5,1-f ][1,2,4]triazin-4(3H)-one at 20 uM after 1 hr by UHPLC-UV-HRMS method; assay type: ADME, Oryctolagus cuniculus, microsome; details: not given

Structure (SMILES) | Drug metabolism
Cc1nn2c(-c3c(C)nn(C)c3-c3ccc(C(F)(F)F)c(CO)c3)nc(CO)c2c(=O)[nH]1 | Metabolite_Detected
Cc1nn2c(-c3c(CO)nn(C)c3-c3ccc(C(F)(F)F)c(C)c3)nc(CO)c2c(=O)[nH]1 | Metabolite_Detected
Cc1nn2c(-c3c(C)nn(C)c3-c3ccc(C(F)(F)F)c(C)c3)nc(CO)c2c(=O)[nH]1 | Metabolite_Detected

tested on: Liver; assay: Drug level in mouse liver microsomes treated with 7-(5-(4-Chlorophenyl)-1,3-dimethyl-1H-pyrazol-4-yl)-2,5-dimethylimidazo[5,1-f ][1,2,4]triazin-4(3H)-one at 20 uM after 1.5 hrs by UHPLC-UV-HRMS method; assay type: ADME, microsome; details: not given; summary of the method: as §1

Structure (SMILES) | Drug metabolism
Cc1nn2c(-c3c(C)nn(C)c3-c3ccc(Cl)cc3)nc(CO)c2c(=O)[nH]1 | Metabolite_Detected

tested on: not listed separately; assay: Drug level in cynomolgus monkey liver microsomes treated with 7-(1,3-Dimethyl-5-(5-(trifluoromethyl)pyridine-2-yl)-1H-pyrazol-4-yl)-2,5-dimethylimidazo[5,1-f ][1,2,4]triazin-4(3H)-one at 20 uM after 1.2 hrs by UHPLC-UV-HRMS method; assay type: ADME, Macaca fascicularis, microsome; details: not given; summary of the method: as §1

Structure (SMILES) | Drug metabolism
Cc1nn2c(-c3c(C)nn(C)c3-c3ccc(C(F)(F)F)cn3)nc(CO)c2c(=O)[nH]1 | Metabolite_Detected
Cc1nn2c(-c3c(C=O)nn(C)c3-c3ccc(C(F)(F)F)cn3)nc(C)c2c(=O)[nH]1 | Metabolite_Detected
Cc1nn2c(-c3c(CO)nn(C)c3-c3ccc(C(F)(F)F)cn3)nc(C)c2c(=O)[nH]1 | Metabolite_Detected
Cc1nn2c(-c3c(CO)nn(C)c3-c3ccc(C(F)(F)F)cn3)nc(CO)c2c(=O)[nH]1 | Metabolite_Detected

tested on: not listed separately; assay: Intrinsic clearance in human hepatocytes assessed per million cells at 1 uM after 0.5 to 4 hrs by HPLC-HRMS method; assay type: ADME, cell-based, Hepatocyte; details: hepatocytes, 1 µM
Summary of the method: (§3)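 Compound at 1 µM was dried from d6-DMSO and redissolved in Williams E medium. Pooled human hepatocytes were added at 680000 cells/mL. Samples were quenched in water/CH3CN (2:1) with 2% formic acid and clozapine as internal standard, then analysed by HPLC-HRMS in positive-ion full scan. k came from the slope of ln peak-area ratio versus time; CLint = k / cell concentration. Non-specific binding was not measured.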

Structure (SMILES) | CLint [µL/min/1e6 cells]
COc1ccc(Cc2nn3c([C@@H](CCC(O)c4ccccc4)[C@@H](C)O)nc(C)c3c(=O)[nH]2)cc1OC (stereo in doubt) | 17
COc1ccc(Cc2nn3c([C@@H](CCC(O)c4ccccc4)[C@H](C)O)nc(C)c3c(=O)[nH]2)cc1OC (single isomer, unassigned; diastereomer 2) | 14

same assay, conditions: human hepatocytes, read-out: CLH

Structure (SMILES) | hepatocyte CLint at 1 µM [µL/min/1e6 cells]
COCc1nc(-c2c(C)nn(C)c2-c2ccc(C(F)(F)F)cc2)n2c1c(=O)[nH]c(C)[n+]2[O-] | 13
COc1ccc(-c2[nH]nc(C)c2-c2nc(C)c3c(=O)[nH]c(C)nn23)cn1 | 1.9
Cc1nn2c(-c3c(C=O)nn(C)c3-c3ccc(C(F)(F)F)cn3)nc(C)c2c(=O)[nH]1 | 14.7
Cc1nn2c(-c3c(C)nn(C)c3-c3ccc(Cl)cc3)nc(CO)c2c(=O)[nH]1 | 15
Cc1nn2c(-c3c(CO)nn(C)c3-c3ccc(C(F)(F)F)cc3)nc(C(F)F)c2c(=O)[nH]1 | 5.5
Cc1nn2c(-c3c(C)n[nH]c3-c3ccc(C(F)(F)F)cc3)nc(C(F)F)c2c(=O)[nH]1 | 6.4

tested on: not listed separately; assay: Drug level in hamster liver microsomes treated with 7-(5-(4-Methoxyphenyl)-1,3-dimethyl-1H-pyrazol-4-yl)-2,5-dimethylimidazo[5,1-f ][1,2,4]triazin-4(3H)-one at 20 uM after 1.5 hrs by UHPLC-UV-HRMS method; assay type: ADME, microsome; details: cricetinae; summary of the method: as §1

Structure (SMILES) | Drug metabolism
COc1ccc(-c2[nH]nc(C)c2-c2nc(C)c3c(=O)[nH]c(C)nn23)cn1 | Metabolite_Detected
COc1ccc(-c2[nH]nc(C)c2-c2nc(CO)c3c(=O)[nH]c(C)nn23)cn1 | Metabolite_Detected
Cc1nn2c(-c3c(C)n[nH]c3-c3ccc(O)nc3)nc(C)c2c(=O)[nH]1 | Metabolite_Detected

molecular target: cGMP-dependent 3',5'-cyclic phosphodiesterase (Homo sapiens, UniProt O00408); assay: Inhibition of human PDE2A1 using 3',5'-[3H]cGMP as substrate after 30 mins by scintillation proximity assay; details: not given
Sequence (O00408 whole entry): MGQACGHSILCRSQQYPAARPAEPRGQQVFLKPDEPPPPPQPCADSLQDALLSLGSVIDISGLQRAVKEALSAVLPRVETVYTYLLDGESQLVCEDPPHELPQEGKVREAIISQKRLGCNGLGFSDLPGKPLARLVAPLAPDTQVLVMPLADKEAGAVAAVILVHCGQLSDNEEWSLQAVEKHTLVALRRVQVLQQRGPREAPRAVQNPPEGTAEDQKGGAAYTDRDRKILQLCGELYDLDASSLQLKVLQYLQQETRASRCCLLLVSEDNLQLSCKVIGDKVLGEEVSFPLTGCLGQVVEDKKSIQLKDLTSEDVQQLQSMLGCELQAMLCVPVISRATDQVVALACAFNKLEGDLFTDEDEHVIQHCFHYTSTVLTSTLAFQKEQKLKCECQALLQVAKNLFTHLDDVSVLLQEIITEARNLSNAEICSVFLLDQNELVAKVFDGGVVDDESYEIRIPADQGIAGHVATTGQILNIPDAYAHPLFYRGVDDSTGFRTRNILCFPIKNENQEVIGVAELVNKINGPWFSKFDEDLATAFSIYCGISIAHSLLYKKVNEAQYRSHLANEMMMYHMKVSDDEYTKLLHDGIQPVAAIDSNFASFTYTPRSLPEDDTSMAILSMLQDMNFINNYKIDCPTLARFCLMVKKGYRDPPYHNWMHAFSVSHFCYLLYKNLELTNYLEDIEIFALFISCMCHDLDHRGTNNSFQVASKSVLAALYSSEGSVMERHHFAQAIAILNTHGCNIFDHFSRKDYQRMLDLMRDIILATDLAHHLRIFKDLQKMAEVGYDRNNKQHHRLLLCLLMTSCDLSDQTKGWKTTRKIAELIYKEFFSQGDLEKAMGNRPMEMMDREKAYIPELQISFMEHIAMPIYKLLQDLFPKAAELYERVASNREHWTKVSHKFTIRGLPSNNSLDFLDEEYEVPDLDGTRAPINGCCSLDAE

Structure (SMILES) | IC50 [nM]
Cc1nn2c(-c3c(C)n[nH]c3-c3ccc(O)nc3)nc(C)c2c(=O)[nH]1 | > 2000

tested on: not listed separately; assay: Metabolic stability in human hepatocytes at 1 uM after 0.5 to 4 hrs by HPLC-HRMS method; assay type: ADME, cell-based, Hepatocyte; details: not given; summary of the method: as §3

Structure (SMILES) | Stability
Cc1nn2c(-c3c(CO)nn(C)c3-c3ccc(C(F)(F)F)cc3)nc(CO)c2c(=O)[nH]1 | Stable
Cc1nn2c(-c3c(C)nn(C)c3-c3ccc(C(F)(F)F)c(CO)c3)nc(CO)c2c(=O)[nH]1 | Stable
Cc1nn2c(-c3c(C)nn(C)c3-c3ccc(C(F)(F)F)cn3)nc(CO)c2c(=O)[nH]1 | Stable
COc1ccc(-c2[nH]nc(C)c2-c2nc(CO)c3c(=O)[nH]c(C)nn23)cn1 | Stable
Cc1nn2c(-c3c(CO)nn(C)c3-c3ccc(C(F)(F)F)cn3)nc(C)c2c(=O)[nH]1 | Stable
Cc1nn2c(-c3c(CO)nn(C)c3-c3ccc(C(F)(F)F)cn3)nc(CO)c2c(=O)[nH]1 | Stable
Cc1nn2c(-c3c(CO)nn(C)c3-c3ccc(C(F)(F)F)c(C)c3)nc(CO)c2c(=O)[nH]1 | Stable
Cc1nn2c(-c3c(C)nn(C)c3-c3ccc(C(F)(F)F)c(C)c3)nc(CO)c2c(=O)[nH]1 | Stable
Cc1nn2c(-c3c(C)n[nH]c3-c3ccc(O)nc3)nc(C)c2c(=O)[nH]1 | Stable

tested on: not listed separately; assay: Drug level in hamster liver microsomes treated with 7-(1,3-Dimethyl-5-(4-(trifluoromethyl)phenyl)-1H-pyrazol-4-yl)-5-(methoxymethyl)-2-methylimidazol[5,1-f ][1,2,4]triazin-4-(3H)-one at 20 uM after 1 hr by UHPLC-UV-HRMS method; assay type: ADME, microsome; details: cricetinae; summary of the method: as §1

Structure (SMILES) | Drug metabolism
Cc1nn2c(-c3c(CO)nn(C)c3-c3ccc(C(F)(F)F)cc3)nc(CO)c2c(=O)[nH]1 | Metabolite_Detected
COCc1nc(-c2c(C)nn(C)c2-c2ccc(C(F)(F)F)cc2)n2c1c(=O)[nH]c(C)[n+]2[O-] | Metabolite_Detected
